From ChEMBL document CHEMBL5058577, “EUbOPEN Chemogenomics Library 2 (Multiplex)” (2022)

Test system: U2OS
Test: Multiplex assay against U2OS
Format: toxicity, cell-based
Conditions: human
In short: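 Four dyes were applied at seeding to live cells: Hoechst33342, BioTracker Green Microtubule Cytoskeleton Dye, MitoTracker Red and Annexin V Alexa Fluor 680. Imaging after compound addition used a CQ1 microscope at 37°C and 5% CO2. CellPathfinder machine-learning gating then sorted cells into Hoechst high-intensity objects or normal cells, normal cells into healthy, pyknosed or fragmented nuclei, and pyknosed cells into mitotic or apoptotic, with tubulin, mitochondrial-mass and membrane-permeability phenotypes given as per cents of healthy-nucleus cells.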

[1] = 12 h, 1 µM, compound concentration 1 uM, replicate 1
[2] = 12 h, 1 µM, compound concentration 1 uM, replicate 2
[3] = 12 h, 10 µM, compound concentration 10 uM, replicate 1
[4] = 12 h, 10 µM, compound concentration 10 uM, replicate 2
[5] = 24 h, 1 µM, compound concentration 1 uM, replicate 1
[6] = 24 h, 1 µM, compound concentration 1 uM, replicate 2
[7] = 24 h, 10 µM, compound concentration 10 uM, replicate 1
[8] = 24 h, 10 µM, compound concentration 10 uM, replicate 2
[9] = 48 h, 1 µM, compound concentration 1 uM, replicate 1
[10] = 48 h, 1 µM, compound concentration 1 uM, replicate 2
[11] = 48 h, 10 µM, compound concentration 10 uM, replicate 1
[12] = 48 h, 10 µM, compound concentration 10 uM, replicate 2

Compound: CCn1c(-c2nc3cc(C(=O)N4CCCC(N)C4)ccc3n2C)cc2ccccc21.Cl (stereo unspecified)
- Population Apoptotic (%) [1]: 61%
- Population Fragmented Nuclei (%) [1]: 22%
- Population Healthy Nuclei (%) [1]: 67%
- Population Hoechst High Intensity Objects (%) [1]: 0%
- Population Membrane Permeable-Phenotype (%) [1]: 4%
- Population Mitochondria Different-Phenotype (%) [1]: 3%
- Population Mitotic Cells (%) [1]: 38%
- Population Normal (%) [1]: 99%
- Population Pyknosed Nuclei (%) [1]: 9%
- Population Tubulin-Different-Phenotype (%) [1]: 2%
- Total Cell Count [1]: 213
- Population Apoptotic (%) [2]: 100%
- Population Fragmented Nuclei (%) [2]: 18%
- Population Healthy Nuclei (%) [2]: 77%
- Population Hoechst High Intensity Objects (%) [2]: 5%
- Population Membrane Permeable-Phenotype (%) [2]: 15%
- Population Mitochondria Different-Phenotype (%) [2]: 18%
- Population Mitotic Cells (%) [2]: 0%
- Population Normal (%) [2]: 94%
- Population Pyknosed Nuclei (%) [2]: 3%
- Population Tubulin-Different-Phenotype (%) [2]: 13%
- Total Cell Count [2]: 90
- Population Apoptotic (%) [3]: 48%
- Population Fragmented Nuclei (%) [3]: 24%
- Population Healthy Nuclei (%) [3]: 56%
- Population Hoechst High Intensity Objects (%) [3]: 2%
- Population Membrane Permeable-Phenotype (%) [3]: 34%
- Population Mitochondria Different-Phenotype (%) [3]: 29%
- Population Mitotic Cells (%) [3]: 51%
- Population Normal (%) [3]: 97%
- Population Pyknosed Nuclei (%) [3]: 19%
- Population Tubulin-Different-Phenotype (%) [3]: 27%
- Total Cell Count [3]: 277
- Population Apoptotic (%) [4]: 54%
- Population Fragmented Nuclei (%) [4]: 21%
- Population Healthy Nuclei (%) [4]: 60%
- Population Hoechst High Intensity Objects (%) [4]: 1%
- Population Membrane Permeable-Phenotype (%) [4]: 25%
- Population Mitochondria Different-Phenotype (%) [4]: 55%
- Population Mitotic Cells (%) [4]: 45%
- Population Normal (%) [4]: 98%
- Population Pyknosed Nuclei (%) [4]: 18%
- Population Tubulin-Different-Phenotype (%) [4]: 48%
- Total Cell Count [4]: 135
- Population Apoptotic (%) [5]: 82%
- Population Fragmented Nuclei (%) [5]: 22%
- Population Healthy Nuclei (%) [5]: 68%
- Population Hoechst High Intensity Objects (%) [5]: 1%
- Population Membrane Permeable-Phenotype (%) [5]: 6%
- Population Mitochondria Different-Phenotype (%) [5]: 3%
- Population Mitotic Cells (%) [5]: 17%
- Population Normal (%) [5]: 98%
- Population Pyknosed Nuclei (%) [5]: 9%
- Population Tubulin-Different-Phenotype (%) [5]: 3%
- Total Cell Count [5]: 249
- Population Apoptotic (%) [6]: 66%
- Population Fragmented Nuclei (%) [6]: 25%
- Population Hoechst High Intensity Objects (%) [6]: 3%
- Population Membrane Permeable-Phenotype (%) [6]: 14%
- Population Mitochondria Different-Phenotype (%) [6]: 13%
- Population Mitotic Cells (%) [6]: 33%
- Population Normal (%) [6]: 96%
- Population Pyknosed Nuclei (%) [6]: 5%
- Population Tubulin-Different-Phenotype (%) [6]: 13%
- Total Cell Count [6]: 112
- Population Apoptotic (%) [7]: 62%
- Population Fragmented Nuclei (%) [7]: 27%
- Population Healthy Nuclei (%) [7]: 54%
- Population Hoechst High Intensity Objects (%) [7]: 2%
- Population Membrane Permeable-Phenotype (%) [7]: 16%
- Population Mitochondria Different-Phenotype (%) [7]: 34%
- Population Mitotic Cells (%) [7]: 38%
- Population Normal (%) [7]: 97%
- Population Pyknosed Nuclei (%) [7]: 17%
- Population Tubulin-Different-Phenotype (%) [7]: 11%
- Total Cell Count [7]: 288
- Population Apoptotic (%) [8]: 73%
- Population Fragmented Nuclei (%) [8]: 19%
- Population Healthy Nuclei (%) [8]: 64%
- Population Hoechst High Intensity Objects (%) [8]: 3%
- Population Membrane Permeable-Phenotype (%) [8]: 20%
- Population Mitochondria Different-Phenotype (%) [8]: 53%
- Population Mitotic Cells (%) [8]: 26%
- Population Normal (%) [8]: 96%
- Population Pyknosed Nuclei (%) [8]: 16%
- Population Tubulin-Different-Phenotype (%) [8]: 26%
- Total Cell Count [8]: 146
- Population Apoptotic (%) [9]: 75%
- Population Fragmented Nuclei (%) [9]: 16%
- Population Healthy Nuclei (%) [9]: 76%
- Population Hoechst High Intensity Objects (%) [9]: 2%
- Population Membrane Permeable-Phenotype (%) [9]: 8%
- Population Mitochondria Different-Phenotype (%) [9]: 3%
- Population Mitotic Cells (%) [9]: 25%
- Population Normal (%) [9]: 97%
- Population Pyknosed Nuclei (%) [9]: 6%
- Population Tubulin-Different-Phenotype (%) [9]: 5%
- Total Cell Count [9]: 354
- Population Apoptotic (%) [10]: 70%
- Population Fragmented Nuclei (%) [10]: 22%
- Population Healthy Nuclei (%) [10]: 70%
- Population Hoechst High Intensity Objects (%) [10]: 4%
- Population Membrane Permeable-Phenotype (%) [10]: 10%
- Population Mitochondria Different-Phenotype (%) [10]: 9%
- Population Mitotic Cells (%) [10]: 30%
- Population Normal (%) [10]: 95%
- Population Pyknosed Nuclei (%) [10]: 7%
- Population Tubulin-Different-Phenotype (%) [10]: 8%
- Total Cell Count [10]: 145
- Population Apoptotic (%) [11]: 78%
- Population Fragmented Nuclei (%) [11]: 26%
- Population Healthy Nuclei (%) [11]: 53%
- Population Hoechst High Intensity Objects (%) [11]: 5%
- Population Membrane Permeable-Phenotype (%) [11]: 23%
- Population Mitochondria Different-Phenotype (%) [11]: 22%
- Population Mitotic Cells (%) [11]: 21%
- Population Normal (%) [11]: 94%
- Population Pyknosed Nuclei (%) [11]: 19%
- Population Tubulin-Different-Phenotype (%) [11]: 11%
- Total Cell Count [11]: 353
- Population Apoptotic (%) [12]: 77%
- Population Fragmented Nuclei (%) [12]: 18%
- Population Healthy Nuclei (%) [12]: 64%
- Population Hoechst High Intensity Objects (%) [12]: 6%
- Population Membrane Permeable-Phenotype (%) [12]: 24%
- Population Mitochondria Different-Phenotype (%) [12]: 39%
- Population Mitotic Cells (%) [12]: 22%
- Population Normal (%) [12]: 93%
- Population Pyknosed Nuclei (%) [12]: 16%
- Population Tubulin-Different-Phenotype (%) [12]: 19%
- Total Cell Count [12]: 173
